Entries after “also recorded” stand apart in the source; their conditions may differ.
Columns and labels:
hGPR40 = hGPR40 (Homo sapiens, UniProt O14842); test: Calcium flux assay; type: cell-based
[1] = tested on: nuclear hormone receptors, other G-protein-coupled receptors (GPCRs) and enzyme targets; test: Broad range of assays: nuclear hormone receptors, other GPCRs and enzyme targets; details: data not shown
[2] = tested on: primary islets from WT mice; test: Insulin secretion from isolated WT mouse islets; type: cell-based; details: 11.2 mmol/L glucose, 90 min
Outline: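 Islets came from 2-3-month-old male wild-type C57BL/6 mice and were purified on a Histopaque-1100 gradient. They were exposed to test compound, or linoleic acid as reference ligand, in 11.2 mmol/L glucose. Insulin secretion is expressed as fold over vehicle, analysed by ANOVA with Dunnett's comparison.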

[3] = tested on: primary islets from GPR40 KO mice; test: Insulin secretion from isolated GPR40 KO mouse islets; type: cell-based; details: 11.2 mmol/L glucose, 90 min
Outline: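 Islets from 2–3-month-old male GPR40 KO mice were purified on a Histopaque-1100 gradient and cultured overnight in RPMI-1640 with 10% FBS and antibiotics. They were preincubated 30 min in EBSS with 0.1% BSA and 2.8 mmol/L glucose. Islets were then incubated 90 min with 2.8 or 11.2 mmol/L glucose plus rising test compound levels (6 batches of 4 islets per condition). Linoleic acid and GLP-1(7-36) amide served as controls. Insulin was measured by ECL, expressed as fold over vehicle, and compared by ANOVA with Dunnett's test.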

[4] = Compound exposure in lean mice; type: in vivo, mouse; details: single oral dose 10 mg/kg, over 8 h
Outline: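 Male ICR mice; single oral dose in 0.5% methylcellulose/0.25% Tween-80. EDTA-plasma collected by retro-orbital bleed at 0.5, 1, 2, 4 and 8 h post-dose. Total circulating test compound measured by LC-MS.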

normal ICR mice = test: IPGTT in lean ICR mice; type: in vivo, mouse
Outline: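 Male ICR mice aged 9-10 weeks were fasted overnight (about 1600 to 0800) and randomized by fasting glucose and body weight. Test compound or vehicle (0.5% methylcellulose/0.25% Tween-80) was given orally 60 min before IP glucose. Serum was sampled at 0, 3, 6 and 15 min and assayed with a Mesoscale rat/mouse insulin kit.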

WT mice = test: OGTT in WT mice; type: in vivo, mouse; details: oral 30 mg/kg, 60 min before OGTT, versus vehicle
Outline: (§1)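 Chow-fed male mice aged 2–3 months (WT, GPR40 KO or GPR120 KO) were fasted overnight from about 1600 and randomized at about 0800 by fasting glucose and body weight. Oral test compound 30 mg/kg or vehicle (0.5% methylcellulose, 0.25% Tween-80) was given 60 min before oral glucose 2 g/kg. Tail-blood glucose was read by glucometer at 0, 15, 30, 60 and 120 min, averaging two readings, and analysed by repeated-measures ANOVA.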

GPR40 KO mice = test: OGTT in GPR40 KO mice; type: in vivo, mouse; details: oral 30 mg/kg, 60 min before OGTT, versus vehicle
Outline: as §1

[5] = tested on: diet-induced obese (DIO) mice; test: Glycemic control in DIO mice; type: in vivo, mouse; details: oral 10 mg/kg once daily
Outline: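 Male DIO mice aged 5–6 months were acclimated for 2 weeks and randomized by body weight and fasting blood glucose. They received oral test compound at 10 mg/kg or vehicle (0.5% methylcellulose, 0.25% Tween-80) once daily for 15 days, dosed 60 min before oral glucose. OGTTs on days 1 and 15 sampled tail blood at 0, 15, 30, 60 and 120 min by glucometer, averaging two readings.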

STZ-treated DIO mice = test: Glycemic control in STZ-treated DIO mice; type: in vivo, mouse; details: for glucose AUC during OGTTs on days 7 and 14: oral once daily, LY2881835 30 mg/kg, sitagliptin 3 mg/kg
Outline: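 Male DIO mice aged 5–6 months got IP streptozotocin 50 mg/kg twice in one week. Two weeks later, mice with 9 am glucose of 180–300 mg/dL were randomized by body weight and glucose. Dosing was oral, once daily for 16 days: test compound 30 mg/kg given 30 min and sitagliptin 3 mg/kg 60 min before OGTTs on days 1, 7 and 14. Glucose was sampled at 0–120 min and glucose AUC calculated; 7 per group, with age-matched non-STZ mice included.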

individuals with T2D = details: oral, 12 weeks, ref Araki et al. 2012, Burant et al. 2012; cited from earlier work
Zucker fa/fa rats = test: Glycemic control in fatty Zucker fa/fa rats; type: in vivo, rat; details: oral once daily, LY2881835 1 mg/kg, rosiglitazone 3 mg/kg
Outline: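 Male Zucker fa/fa rats aged 2–3 months were acclimated for 2 weeks and randomized by body weight and glucose (n = 6/group). Test compound 1 mg/kg, rosiglitazone 3 mg/kg or vehicle was given orally once daily for 21 days. OGTTs on days 1 and 21 sampled blood at 0, 10, 20, 40 and 60 min, averaging two readings. Age-matched lean rats were included.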

Chain of hGPR40 (O14842 whole entry): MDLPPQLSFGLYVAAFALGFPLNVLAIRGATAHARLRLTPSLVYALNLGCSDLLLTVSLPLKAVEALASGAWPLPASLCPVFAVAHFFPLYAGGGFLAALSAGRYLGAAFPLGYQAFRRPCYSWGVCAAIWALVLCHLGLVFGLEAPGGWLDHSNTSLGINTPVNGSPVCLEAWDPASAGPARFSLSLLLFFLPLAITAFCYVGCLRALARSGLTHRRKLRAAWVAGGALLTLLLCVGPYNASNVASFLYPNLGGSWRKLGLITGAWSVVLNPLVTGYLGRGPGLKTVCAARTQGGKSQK

With `CC#C[C@@H](CC(=O)O)c1ccc(OCc2ccc(CN3CCC4(C=Cc5ccccc54)CC3)cc2)cc1` [LY2881835, (3S)‐3‐(4‐{[4‐(1′H‐spiro[indene‐1,4′‐piperidin]‐1′‐ylmethyl)benzyl]oxy}phenyl)hex‐4‐ynoic acid] the EC50 (hGPR40) was 164 ± 94 nM, the “signals in assay systems not expressing GPR40” value [1] was “No positive signals were detected” and the “insulin secretion in WT primary islets” value [2] was “statistically significant increase in insulin secretion”. The “insulin secretion in GPR40 KO primary islets” value [3] was “Enhanced insulin secretion was absent; also recorded: No insulin secretion”, the “plasma concentration time course” value [4] was “peaked and remained elevated at 15, 30, and 60 min followed by a slight decrease in levels throughout the 8 h study” and the “insulin AUC during IPGTT” value (normal ICR mice; oral 10 mg/kg dose group, versus vehicle) was “statistically significant enhancement in insulin AUC”. For the same compound, the “insulin secretion during IPGTT” value (normal ICR mice; oral 0.3, 1, 3 and 10 mg/kg, 60 min before IP glucose 2 g/kg) was “clear dose‐dependent enhancement in insulin secretion”, the “glucose levels during OGTT” value (WT mice) was “significant glucose lowering” and the “glucose levels during OGTT” value (GPR40 KO mice) was “had no effect on glucose levels”. For the same compound, the hypoglycemia [5] was “no evidence of hypoglycemia was observed”, the “fasting glucose levels at time 0 of the OGTTs” value ([5]; 60 min after administration) was “significantly reduced” and the “glucose levels during OGTTs” value ([5]; OGTTs on days 1 and 15) was “Significant reductions in glucose levels”. The “blood glucose during OGTT after a single treatment” value (STZ-treated DIO mice; oral 30 mg/kg, day 1) was “lowered blood glucose” and the “glucose AUC during OGTTs on days 7 and 14” value (STZ-treated DIO mice) was “Results are similar”.
For `Cc1cc(OCCCS(C)(=O)=O)cc(C)c1-c1cccc(COc2ccc3c(c2)OC[C@H]3CC(=O)O)c1` [TAK‐875], the HbA1c reduction (individuals with T2D) is listed as “superior to historical data with DPPIV inhibitors and comparable with that of sulfonylureas”.
For `CCCCC/C=C\C/C=C\CCCCCCCC(=O)O` [linoleic acid, reference compound], the “insulin secretion in GPR40 KO primary islets” value [3] was “a reduction in insulin secretion was seen” and the “insulin secretion in GPR40 KO primary islets” value ([3]; listed as LA) was “No insulin secretion”.
For `CN(CCOc1ccc(CC2SC(=O)NC2=O)cc1)c1ccccn1` (stereo not shown) [rosiglitazone, Rosiglitazone], the “blood glucose during OGTT on day 1” value (Zucker fa/fa rats) was “no glucose lowering”.
For `N[C@@H](CC(=O)N1CCn2c(nnc2C(F)(F)F)C1)Cc1cc(F)c(F)cc1F` [sitagliptin, reference compound], the “glucose AUC during OGTTs on days 7 and 14” value (STZ-treated DIO mice) was “Results are similar”.

Source: article PMC5226292 (Pharmacology Research & Perspectives, 2016)
